The target in assay [1] is T1, Myosin-IIIb (Homo sapiens) (UniProt Q8WXR4).
T1 sequence (whole entry): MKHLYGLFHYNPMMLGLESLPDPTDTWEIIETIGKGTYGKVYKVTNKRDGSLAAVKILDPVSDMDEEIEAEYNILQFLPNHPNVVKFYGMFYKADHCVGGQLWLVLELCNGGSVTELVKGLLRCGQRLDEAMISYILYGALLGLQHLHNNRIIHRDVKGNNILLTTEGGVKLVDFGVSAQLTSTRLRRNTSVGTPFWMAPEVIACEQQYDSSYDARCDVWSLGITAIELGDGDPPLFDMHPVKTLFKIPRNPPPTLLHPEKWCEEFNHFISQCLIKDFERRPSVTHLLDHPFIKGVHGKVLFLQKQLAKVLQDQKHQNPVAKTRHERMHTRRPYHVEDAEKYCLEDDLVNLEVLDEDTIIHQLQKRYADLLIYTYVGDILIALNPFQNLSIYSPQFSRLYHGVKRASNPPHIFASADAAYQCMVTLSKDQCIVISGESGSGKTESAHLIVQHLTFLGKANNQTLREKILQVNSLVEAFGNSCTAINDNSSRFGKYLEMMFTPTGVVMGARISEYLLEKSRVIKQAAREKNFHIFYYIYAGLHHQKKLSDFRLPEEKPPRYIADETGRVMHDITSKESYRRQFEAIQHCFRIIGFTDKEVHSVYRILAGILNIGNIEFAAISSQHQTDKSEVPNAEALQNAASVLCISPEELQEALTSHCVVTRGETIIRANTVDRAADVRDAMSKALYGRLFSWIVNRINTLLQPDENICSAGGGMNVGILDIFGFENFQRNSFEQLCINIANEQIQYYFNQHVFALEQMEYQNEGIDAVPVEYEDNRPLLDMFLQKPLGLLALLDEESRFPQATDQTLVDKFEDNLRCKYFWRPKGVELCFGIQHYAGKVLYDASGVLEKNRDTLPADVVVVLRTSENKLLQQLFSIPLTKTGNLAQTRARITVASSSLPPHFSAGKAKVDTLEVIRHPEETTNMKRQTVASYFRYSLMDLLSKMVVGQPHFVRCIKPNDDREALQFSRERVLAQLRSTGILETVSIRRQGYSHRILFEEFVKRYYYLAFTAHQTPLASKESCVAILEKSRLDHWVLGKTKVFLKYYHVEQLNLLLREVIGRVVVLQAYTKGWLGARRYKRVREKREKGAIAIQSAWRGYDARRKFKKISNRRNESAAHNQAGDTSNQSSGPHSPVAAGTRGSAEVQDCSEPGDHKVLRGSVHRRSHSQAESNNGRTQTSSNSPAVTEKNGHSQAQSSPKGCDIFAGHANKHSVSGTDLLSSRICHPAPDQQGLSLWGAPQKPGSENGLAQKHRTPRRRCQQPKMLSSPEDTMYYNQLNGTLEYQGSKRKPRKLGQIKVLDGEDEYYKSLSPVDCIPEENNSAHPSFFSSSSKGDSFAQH
As to the kind of experiment: Inhibition of human recombinant MYO3B at 15 nM related to control ULK1.

Assay [2] is filed under the species Homo sapiens. As to the kind of experiment: Inhibition of human recombinant ABL at 40 nM in presence of ATP by radiometric assay relative to control. The procedure, abridged: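 Radiometric activity assays in a panel of 327 human recombinant kinases, each run in duplicate at one inhibitor concentration. Activity remaining is expressed as percent of vehicle control, and percent inhibition is calculated as 100% minus percent activity remaining.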

Assay [3] concerns the target Calcium/calmodulin-dependent protein kinase type 1G (Homo sapiens) (UniProt Q96NX5). Description: Inhibition of human recombinant CaMK1g at 40 nM in presence of ATP by radiometric assay relative to control.
Assay [4] has as its target T2, Dual specificity tyrosine-phosphorylation-regulated kinase 2 (Homo sapiens) (UniProt Q92630).
T2 sequence (whole entry): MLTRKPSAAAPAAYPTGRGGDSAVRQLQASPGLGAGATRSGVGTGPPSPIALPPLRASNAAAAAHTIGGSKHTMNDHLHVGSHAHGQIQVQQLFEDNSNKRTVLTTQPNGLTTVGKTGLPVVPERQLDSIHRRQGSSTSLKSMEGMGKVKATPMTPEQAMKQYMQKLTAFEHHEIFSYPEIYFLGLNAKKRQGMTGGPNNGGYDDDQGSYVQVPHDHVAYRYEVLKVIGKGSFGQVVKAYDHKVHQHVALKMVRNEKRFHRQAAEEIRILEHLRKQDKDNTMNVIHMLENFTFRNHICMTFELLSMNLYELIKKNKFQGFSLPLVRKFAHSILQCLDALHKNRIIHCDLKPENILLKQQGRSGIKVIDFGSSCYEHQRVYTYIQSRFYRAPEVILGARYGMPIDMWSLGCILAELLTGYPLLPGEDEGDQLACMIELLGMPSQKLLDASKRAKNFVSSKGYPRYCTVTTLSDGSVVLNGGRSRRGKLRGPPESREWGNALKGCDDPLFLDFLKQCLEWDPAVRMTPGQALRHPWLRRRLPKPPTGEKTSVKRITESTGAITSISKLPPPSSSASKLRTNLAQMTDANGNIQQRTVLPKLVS
Description: Inhibition of human recombinant DYRK2 at 40 nM in presence of ATP by radiometric assay relative to control.

Assay [5] concerns the target MAP kinase-activated protein kinase 3 (Homo sapiens) (UniProt Q16644). Description: Inhibition of human recombinant MAPKAPK3 at 40 nM in presence of ATP by radiometric assay relative to control.
Assay [6] deals with Serine/threonine-protein kinase WNK1 (Homo sapiens) (UniProt Q9H4A3). Description: Inhibition of human recombinant Wnk1 at 40 nM in presence of ATP by radiometric assay relative to control.
Assay [7] deals with Serine/threonine-protein kinase PAK 5 (Homo sapiens) (UniProt Q9P286). Description: Inhibition of human recombinant PAK5 at 40 nM related to control ULK1.
Assay [8] addresses Phosphorylase b kinase gamma catalytic chain, skeletal muscle/heart isoform (Homo sapiens) (UniProt Q16816). Description: Inhibition of human recombinant PHKg1 at 40 nM related to control ULK1.
The target in assay [9] is Cyclin-dependent kinase 12 (Homo sapiens) (UniProt Q9NYV4). As to the kind of experiment: Inhibition of human recombinant CRK7 at 500 nM in presence of ATP by radiometric assay relative to control.
The target in assay [10] is Tau-tubulin kinase 1 (Homo sapiens) (UniProt Q5TCY1). As to the kind of experiment: Inhibition of human recombinant TTBK1 at 500 nM in presence of ATP by radiometric assay relative to control.
The species named for assay [11] is Homo sapiens. Description: Inhibition of human recombinant p70S6K at 500 nM related to control ULK1.

As a reminder, the inhibition is the percentage by which the read-out fell short of the control.

MAP kinase-activated protein kinase 3 (Homo sapiens), sequence (Q16644 whole entry, looked up): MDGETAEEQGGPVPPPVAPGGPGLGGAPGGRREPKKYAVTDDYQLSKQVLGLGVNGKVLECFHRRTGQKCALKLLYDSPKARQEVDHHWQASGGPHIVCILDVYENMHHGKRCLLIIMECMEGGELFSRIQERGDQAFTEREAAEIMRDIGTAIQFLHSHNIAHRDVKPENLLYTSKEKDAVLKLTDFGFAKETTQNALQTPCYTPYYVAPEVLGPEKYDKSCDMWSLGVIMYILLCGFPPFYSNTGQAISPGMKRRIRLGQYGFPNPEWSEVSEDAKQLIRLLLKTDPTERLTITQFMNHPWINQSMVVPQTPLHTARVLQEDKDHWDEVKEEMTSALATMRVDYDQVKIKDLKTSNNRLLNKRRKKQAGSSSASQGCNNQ
Phosphorylase b kinase gamma catalytic chain, skeletal muscle/heart isoform (Homo sapiens), sequence (Q16816 whole entry, looked up, canonical isoform): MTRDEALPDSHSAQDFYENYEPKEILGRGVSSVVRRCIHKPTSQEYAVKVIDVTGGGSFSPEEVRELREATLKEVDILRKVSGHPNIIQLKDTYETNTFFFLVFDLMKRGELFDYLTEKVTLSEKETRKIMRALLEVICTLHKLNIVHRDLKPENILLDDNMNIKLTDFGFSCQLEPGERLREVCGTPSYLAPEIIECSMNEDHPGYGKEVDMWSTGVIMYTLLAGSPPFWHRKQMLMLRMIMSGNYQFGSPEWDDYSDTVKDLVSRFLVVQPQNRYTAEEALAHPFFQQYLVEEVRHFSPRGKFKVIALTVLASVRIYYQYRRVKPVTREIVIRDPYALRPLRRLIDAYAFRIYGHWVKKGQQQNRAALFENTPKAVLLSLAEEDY
Tau-tubulin kinase 1 (Homo sapiens), sequence (Q5TCY1 whole entry): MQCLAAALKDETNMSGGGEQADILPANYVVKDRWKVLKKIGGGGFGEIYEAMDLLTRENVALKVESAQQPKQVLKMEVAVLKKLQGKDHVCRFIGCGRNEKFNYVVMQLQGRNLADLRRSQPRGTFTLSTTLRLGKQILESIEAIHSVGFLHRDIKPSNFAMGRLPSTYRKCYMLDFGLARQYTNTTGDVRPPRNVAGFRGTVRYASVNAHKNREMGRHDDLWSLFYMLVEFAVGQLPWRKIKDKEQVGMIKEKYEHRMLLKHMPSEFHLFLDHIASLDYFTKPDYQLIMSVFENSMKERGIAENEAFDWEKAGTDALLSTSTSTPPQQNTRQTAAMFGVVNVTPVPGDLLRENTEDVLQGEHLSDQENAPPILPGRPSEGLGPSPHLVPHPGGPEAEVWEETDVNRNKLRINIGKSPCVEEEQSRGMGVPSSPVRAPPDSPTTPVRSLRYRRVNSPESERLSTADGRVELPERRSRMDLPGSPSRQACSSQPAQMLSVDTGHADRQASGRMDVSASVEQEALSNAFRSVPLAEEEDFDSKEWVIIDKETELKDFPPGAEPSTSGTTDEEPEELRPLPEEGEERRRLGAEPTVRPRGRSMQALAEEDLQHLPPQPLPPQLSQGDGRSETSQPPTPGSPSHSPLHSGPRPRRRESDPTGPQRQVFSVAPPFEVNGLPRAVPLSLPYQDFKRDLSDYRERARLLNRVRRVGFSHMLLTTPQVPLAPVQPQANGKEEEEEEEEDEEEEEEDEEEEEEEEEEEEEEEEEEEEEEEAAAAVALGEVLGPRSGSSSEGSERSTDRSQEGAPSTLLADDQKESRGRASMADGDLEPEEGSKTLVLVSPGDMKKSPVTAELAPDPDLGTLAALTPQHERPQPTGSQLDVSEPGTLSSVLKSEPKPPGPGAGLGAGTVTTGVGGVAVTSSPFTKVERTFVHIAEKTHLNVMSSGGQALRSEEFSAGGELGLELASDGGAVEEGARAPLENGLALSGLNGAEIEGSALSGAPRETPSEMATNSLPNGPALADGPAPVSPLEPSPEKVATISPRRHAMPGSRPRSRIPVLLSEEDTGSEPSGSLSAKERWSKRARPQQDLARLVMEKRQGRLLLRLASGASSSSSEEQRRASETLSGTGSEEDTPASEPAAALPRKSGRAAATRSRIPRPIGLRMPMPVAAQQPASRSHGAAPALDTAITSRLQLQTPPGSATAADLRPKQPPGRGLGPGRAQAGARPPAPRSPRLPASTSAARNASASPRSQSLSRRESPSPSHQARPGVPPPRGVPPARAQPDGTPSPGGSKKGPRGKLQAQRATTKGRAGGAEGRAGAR
Calcium/calmodulin-dependent protein kinase type 1G (Homo sapiens), sequence (Q96NX5 whole entry): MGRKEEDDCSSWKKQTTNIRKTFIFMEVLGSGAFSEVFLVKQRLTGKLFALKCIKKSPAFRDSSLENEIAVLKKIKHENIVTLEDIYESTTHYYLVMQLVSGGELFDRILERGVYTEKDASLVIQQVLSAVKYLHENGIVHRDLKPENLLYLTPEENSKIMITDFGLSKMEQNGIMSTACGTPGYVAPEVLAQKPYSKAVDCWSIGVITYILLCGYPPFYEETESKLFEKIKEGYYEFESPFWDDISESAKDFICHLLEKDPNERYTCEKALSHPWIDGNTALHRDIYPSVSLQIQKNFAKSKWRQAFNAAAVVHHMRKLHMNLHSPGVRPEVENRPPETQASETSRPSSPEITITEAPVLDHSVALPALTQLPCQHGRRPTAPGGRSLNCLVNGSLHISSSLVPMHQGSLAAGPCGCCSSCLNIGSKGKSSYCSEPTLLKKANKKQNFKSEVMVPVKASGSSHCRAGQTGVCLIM
Serine/threonine-protein kinase PAK 5 (Homo sapiens), sequence (Q9P286 whole entry, looked up, canonical isoform): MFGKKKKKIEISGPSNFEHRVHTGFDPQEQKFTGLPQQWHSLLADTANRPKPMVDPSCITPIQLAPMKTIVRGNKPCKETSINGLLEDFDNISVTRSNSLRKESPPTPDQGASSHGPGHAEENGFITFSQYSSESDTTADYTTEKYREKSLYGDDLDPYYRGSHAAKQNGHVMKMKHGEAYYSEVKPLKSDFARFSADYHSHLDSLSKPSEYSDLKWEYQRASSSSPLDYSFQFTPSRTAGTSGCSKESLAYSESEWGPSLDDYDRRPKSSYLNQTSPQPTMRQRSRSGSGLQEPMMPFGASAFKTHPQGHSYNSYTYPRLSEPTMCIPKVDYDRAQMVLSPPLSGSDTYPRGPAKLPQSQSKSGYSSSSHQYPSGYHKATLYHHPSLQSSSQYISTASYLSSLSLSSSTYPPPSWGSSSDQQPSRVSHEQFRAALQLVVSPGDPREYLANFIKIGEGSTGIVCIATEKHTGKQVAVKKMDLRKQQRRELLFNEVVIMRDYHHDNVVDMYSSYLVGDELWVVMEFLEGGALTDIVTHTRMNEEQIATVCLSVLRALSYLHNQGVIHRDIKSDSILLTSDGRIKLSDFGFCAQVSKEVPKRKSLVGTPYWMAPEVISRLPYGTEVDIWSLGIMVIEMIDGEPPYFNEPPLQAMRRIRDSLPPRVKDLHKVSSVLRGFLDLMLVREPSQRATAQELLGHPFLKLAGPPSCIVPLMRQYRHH
Cyclin-dependent kinase 12 (Homo sapiens), sequence (Q9NYV4 whole entry, looked up): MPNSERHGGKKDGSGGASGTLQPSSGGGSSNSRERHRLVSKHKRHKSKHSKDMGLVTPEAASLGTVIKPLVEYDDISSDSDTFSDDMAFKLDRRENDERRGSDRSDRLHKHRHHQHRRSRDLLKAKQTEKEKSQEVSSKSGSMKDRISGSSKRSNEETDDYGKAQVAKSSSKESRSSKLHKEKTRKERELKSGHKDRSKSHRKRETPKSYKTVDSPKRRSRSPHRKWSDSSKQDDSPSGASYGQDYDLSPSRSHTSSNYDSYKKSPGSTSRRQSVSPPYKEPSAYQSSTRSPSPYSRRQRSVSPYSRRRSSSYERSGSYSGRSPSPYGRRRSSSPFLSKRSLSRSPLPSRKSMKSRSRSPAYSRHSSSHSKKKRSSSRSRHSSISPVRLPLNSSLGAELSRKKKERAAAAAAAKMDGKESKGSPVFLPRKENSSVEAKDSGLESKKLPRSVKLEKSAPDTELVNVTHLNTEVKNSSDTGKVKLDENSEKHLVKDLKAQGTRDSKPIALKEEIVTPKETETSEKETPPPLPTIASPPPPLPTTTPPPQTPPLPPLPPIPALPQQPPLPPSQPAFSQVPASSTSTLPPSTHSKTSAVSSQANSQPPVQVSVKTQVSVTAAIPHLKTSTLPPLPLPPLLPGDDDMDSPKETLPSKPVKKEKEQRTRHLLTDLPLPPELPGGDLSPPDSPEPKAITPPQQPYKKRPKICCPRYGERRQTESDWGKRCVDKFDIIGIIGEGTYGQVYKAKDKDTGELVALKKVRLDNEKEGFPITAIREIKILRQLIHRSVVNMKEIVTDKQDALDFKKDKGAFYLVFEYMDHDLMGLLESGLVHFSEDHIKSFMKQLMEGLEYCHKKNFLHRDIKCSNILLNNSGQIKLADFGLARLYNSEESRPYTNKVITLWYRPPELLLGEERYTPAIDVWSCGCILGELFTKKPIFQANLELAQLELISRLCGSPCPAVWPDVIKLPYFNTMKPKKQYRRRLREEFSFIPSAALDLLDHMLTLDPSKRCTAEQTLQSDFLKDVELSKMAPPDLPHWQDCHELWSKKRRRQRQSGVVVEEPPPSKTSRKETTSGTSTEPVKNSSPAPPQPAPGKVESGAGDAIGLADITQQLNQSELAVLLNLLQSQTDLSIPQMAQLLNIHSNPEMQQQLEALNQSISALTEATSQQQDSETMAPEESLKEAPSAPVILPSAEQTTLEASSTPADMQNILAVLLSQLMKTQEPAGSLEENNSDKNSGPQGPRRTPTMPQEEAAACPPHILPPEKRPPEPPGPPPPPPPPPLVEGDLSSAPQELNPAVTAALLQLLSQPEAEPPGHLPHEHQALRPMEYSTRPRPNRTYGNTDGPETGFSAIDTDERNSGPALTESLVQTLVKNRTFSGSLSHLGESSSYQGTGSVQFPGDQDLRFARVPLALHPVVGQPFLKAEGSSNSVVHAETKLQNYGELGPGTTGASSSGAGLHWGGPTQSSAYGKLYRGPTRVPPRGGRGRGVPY

With `CC(C)[C@H](NC(=O)c1cc(-c2cnn3cc(-c4ccc(OCCN5CCCCC5)cc4)cnc23)cs1)C(F)(F)F`, the fold change (FC) in assay [1] was 0.07.
Regarding `O=C(N[C@@H](C1CC1)C(F)(F)F)c1cc(-c2cnn3cc(-c4ccc(F)cc4)cnc23)cs1`, the inhibition turned out to be 12% in assay [2]; 0% in assay [3]; 11% in assay [4]; 0% in [5]; 12% in assay [6]. The fold change (FC) in [7] amounted to 0; in assay [8] it was 0.16.
For `CNC(=O)c1ccccc1Oc1nc(Nc2cc(OC)c(OC)c(OC)c2)ncc1Br`, the inhibition was 0% in assay [9] and 1% in assay [10]. Further, in assay [11], the fold change (FC) amounted to 0.

The record behind these values is ChEMBL document CHEMBL5653631, “A Potent and Selective ULK1 Inhibitor Suppresses Autophagy and Sensitizes Cancer Cells to Nutrient Stress” (iScience, 2018).
